In data set [1] the test system is AT-rich DNA dodecamer duplex. As to conditions: DSC, shift on inhibitor binding; cited from earlier work. In general terms: In DSC, transitions show as peaks or steps in heat flow.
Data set [2] is described as follows: in vitro. Particulars: human.
For data set [3], the system named is T. brucei bloodstream form (BSF) parasites. Description: T. brucei growth inhibition. In kind it is cell-based, Trypanosoma brucei brucei Lister 427. Particulars: Trypanosoma brucei, read-out: T. brucei EC50.
Data set [4] in a line: in vitro. As to conditions: human. This is another data set of the same source.
Data set [5] concerns T. brucei brucei Lister 427. Description: T. brucei brucei Lister 427 mouse model of infection. In kind it is in vivo, BALB/C mice. As to conditions: treated mice, i.p. for 4 days (8 at 3 and 10 mg/kg).
For data set [6] the following is noted: treatment of the second or neurological phase of HAT; no reference given; cited from earlier work.
Data set [7] has as its target T1, human FPPS (Homo sapiens, UniProt P14324).
T1 sequence (P14324 1-419): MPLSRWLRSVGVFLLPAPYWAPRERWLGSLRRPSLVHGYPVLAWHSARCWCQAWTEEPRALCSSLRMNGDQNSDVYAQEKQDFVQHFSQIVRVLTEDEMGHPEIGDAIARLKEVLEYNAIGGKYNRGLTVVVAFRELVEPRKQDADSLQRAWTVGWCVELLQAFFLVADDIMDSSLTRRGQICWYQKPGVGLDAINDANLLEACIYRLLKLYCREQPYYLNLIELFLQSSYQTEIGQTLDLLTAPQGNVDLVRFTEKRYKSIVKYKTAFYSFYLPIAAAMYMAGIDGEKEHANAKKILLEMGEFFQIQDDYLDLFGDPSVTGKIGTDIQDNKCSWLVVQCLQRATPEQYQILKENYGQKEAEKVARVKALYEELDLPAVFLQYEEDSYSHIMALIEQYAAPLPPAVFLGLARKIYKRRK
Description: Human FPPS inhibition. In kind it is biochemical. As to conditions: read-out: IC50 against human FPPS.

Data set [8] has as its target T. brucei farnesyl diphosphate synthase (TbFPPS) (Trypanosoma brucei, UniProt Q57WF1). The data set is described as follows: TbFPPS inhibition, coupled colorimetric assay. In kind it is biochemical. Particulars: read-out: TbFPPS IC50; duplicate ± SD; highest inhibitor concentration 316 μM.
Data set [9] relates to T. brucei k-DNA and nuclear DNA replication. The data set is described as follows: Visualization of DNA replication. In kind it is cell-based, Trypanosoma brucei. As to conditions: EdU click chemistry, 72 h treatment. In short, it runs like this: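 Bloodstream-form trypanosomes, after 72 h exposure to test compound (DMSO vehicle as control), were pulsed 16 h with EdU, washed in PBS, fixed in cold 100% ethanol and dried. EdU was detected by Cu(I)-catalysed click labelling with Alexa Fluor 488 azide ([…]), and the cells were counterstained with 10 μg/ml DAPI. Nuclear and k-DNA signals were assessed by fluorescence microscopy.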

Each structure is given as a SMILES string. Read-outs that look alike come from different tables or passages of the source. Some results are limits rather than exact numbers.

On to `N=C(N)c1ccc(OCCCCCOc2ccc(C(=N)N)cc2)cc1` [compound 2, pentamidine], for which the ΔTm in data set [1] is 2.7 °C. Further, the CC50 at 72 h in [2] and in data set [4] was less than 400 nM throughout. For the same compound, the EC50 in [3] (72 h) came to 5.5 nM; in data set [3] it was 5 nM. Besides, in data set [5], the parasitemia result is recorded as “no parasitemia observed”.
For the compound `Nc1nc(N)nc(Nc2ccc([As]3SCC(CO)S3)cc2)n1` (stereo not shown) [compound 3, melarsoprol], in data set [6], the lethal in patients was 5-10%.
As to `N=C(N)c1ccc(-c2ccc(-c3ccc(C(=N)N)cc3)o2)cc1` [compound 6], the IC50 in data set [7] and in data set [8] was approximately 50000 nM in each case.
In the case of `CC[n+]1c(-c2ccccc2)c2cc(N)ccc2c2ccc(N)cc21` [ethidium bromide], the “k-DNA replication in T. brucei” value in [9] was “completely blocked”.

One may read the ΔTm as the shift of the melting midpoint relative to a reference. Usually EC50 stands for the midpoint of the concentration-response curve. For orientation: IC50 means the concentration needed to halve the response being measured.

(Values after article PMC4539249 (ACS infectious diseases, 2015).)
